MT stabilize HCS = microtubule stabilization, imaging screen; HeLa tubulin immunostaining HCS, 24 h; share of cells brighter than vehicle mean+2SD; % tubulin-high responders, % at 10 µM; 200,000 compounds, 0.83% hits;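 active = plate Z-score above 3 for both tubulin-high and condensed-nucleus cell shares, with cell loss under 80%, at 10 µM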;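 also: anti alpha tubulin signal scored within the nucleus-defined area of each cell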
Lmaj promast = inhibitors of Leishmania major promastigote growth; 200,000 compounds, 9% hits; inhibition, % at 10 µM; Leishmania major promastigotes, resazurin fluorescence viability; in the data active = inhibition above about 50%;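 also: promastigotes grown with compound for 44 hours at 28 °C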
bCat nuc transl = beta-catenin nuclear translocation modulation; 190,000 compounds, 0.3% hits; HeLa beta-catenin nuclear translocation, immunofluorescence imaging; nuclear translocation activity, % at 5 µM;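 active = nuclear translocation activity above 50% at 5 µM, with a well cell count of 50 or more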;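 also: per-cell ratio of nuclear to cytoplasmic median beta-catenin stain intensity; plate controls were DMSO negative control for no effect and GSK-3 inhibitor IX positive control for full effect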
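Technique: fluorescence imaging of beta-catenin antibody stain plus DAPI / Material: human HeLa cell line / Incubation: compound treatment 24 h, 37°C, 5% CO2 / Read-out basis: % activation of per-cell nuclear versus cytoplasmic median beta-catenin signal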
HSV augment = increases HSV replication in cells | HSV replication augmentation in cells, fold increase | maximum fold increase | 220,000 compounds, 0.005% hits | AID 1956; in the data active = maximum fold increase above about 1.5; tested in PC3 cells
Dynein cargo inh = dynein cargo transport inhibition; 3617.4 mouse cells, GR-EGFP nuclear translocation imaging; test concentration mostly 20 µM; stimulated with dexamethasone, 1 µM; hits give low values; z-score, hits read low; 220,000 compounds, 0.47% hits;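 active = plate z-score of nuclear minus cytoplasmic receptor signal below a set negative limit, without overly bright fluorescence or cell loss, cut at about -3.5 in these data, passing the limit was not always enough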;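 also: z-score of nuclear minus cytoplasmic ring GR-EGFP intensity difference per well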
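Buffer or medium: Induction medium lacking tetracycline, stripped serum | Also added: Dexamethasone agonist, 1.0 µM final, for 30 min | Timing: 48 h induction, 1 h compound, 30 min dex at 37 °C | Detection: Formaldehyde fixation, Hoechst nuclear stain, 10x automated fluorescence imaging | Measure: Nuclear versus cytoplasmic GR-EGFP signal, averaged per well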
* = called active by the depositor; i = inactive; ? = inconclusive; · = no result shown. A selection: hits, their analogues and other compounds. The true share with any hit is near 8.9%.

SMILES	MT stabilize HCS	Lmaj promast	bCat nuc transl	HSV augment	Dynein cargo inh
Cc1ccc(OCC(=O)N/N=C/c2c[nH]c3ccccc23)c([N+](=O)[O-])c1	3.6	-1.3	-0.7	i	-0.383
O=C(CCN1C(=O)c2cccc3cccc(c23)C1=O)N1CCN(Cc2ccc3c(c2)OCO3)CC1	4.7	37.2	-1.5	i	1.55
O=C(NC1CCN(Cc2ccccc2)CC1)C1CCN(S(=O)(=O)c2cccc3cccnc23)CC1	2.6	-3.9	0.6	i	-0.825
Cc1cc(-c2cccnc2)c(C#N)c(SCC#N)n1	2.4	-6.5	·	i	0.436
O=C(NCC1CCCN(Cc2cccc(OCCO)c2)C1)c1ccc(F)cc1 (centres undefined)	4.4	-1.4	4.4	i	0.508
COc1ccc(N2CCN(C(=O)c3ccc(Cn4c(=S)[nH]c5ccc(N6CCOCC6)cc5c4=O)cc3)CC2)cc1	2.1	91.2*	3.3	i	-0.741
O=C(NCCN1CCN(Cc2ccccc2Cl)CC1)Nc1ccccc1	2.4	82.2*	·	i	-0.164
O=c1c2ccccc2nc(SCCN2CCOCC2)n1CCc1ccccc1	2.5	3.7	-3.2	i	-0.0504
Cc1ccc(S(=O)(=O)Nc2cccc3ncccc23)cc1	·	·	0.2	i	-0.00792
COC(=O)c1cn(C(=O)c2ccccc2Cl)c2ccccc12	17.8*	6.9	11.4	i	-0.465
Cc1ccc(NCC(=O)N/N=C\c2ccc([N+](=O)[O-])o2)cc1	2.7	100.1*	-1.2	i	-0.819
CC(C)(C)C(=O)NC(=S)Nc1ccc(C(F)(F)F)cc1	·	·	1.4	i	0.232
CC(C)NC(=O)COC(=O)c1ccccc1Oc1ccccc1	2.5	-0.2	-2.4	·	1.45
COC(=O)C1CCN(C(=O)CSc2ccccc2)CC1	3.1	43.9	-2.9	i	-0.466
COc1cccc(N/C(SCc2cccc([N+](=O)[O-])c2)=C(/C#N)C(=O)NCc2cccs2)c1	4.7	87.1*	0.8	i	2.19
CCOC(=O)c1c(C)n(C)c2ccc(O)c(CN3CCCCC3)c12	1.9	31.5	-0.4	i	-0.0425
FC(F)(F)c1cccc(N2CCN(Cc3cccnc3)CC2)c1	3.9	88.2*	0.0	i	-0.146
OC(COc1ccc(OCc2ccccc2)cc1)CN1CCOCC1 (centres undefined)	0.7	97.4*	0.0	i	-0.64
c1ccc(-c2c(-c3ccccc3)n(Cc3ccco3)c3ncnc(NCCCn4ccnc4)c23)cc1	1.7	100.2*	-16.6	i	1.67
COc1ccc(N2CCN(c3nc4c(c(=O)[nH]c(=O)n4C)n3Cc3cccc(C)c3)CC2)cc1	2.7	11.0	-0.3	i	-0.204
O=C(Nc1ccccc1C(=O)NC(Cc1c[nH]c2ccccc12)C(=O)O)c1ccccc1 (centres undefined)	·	·	1.1	i	2.12
CC(C)(C)C(=O)c1sc2nc(-c3cccs3)cc(C(F)(F)F)c2c1N	11.6	53.9*	-4.6	?	-3.9
COc1ccc(CC(=O)N(Cc2cc3cc(OC)ccc3[nH]c2=O)C(C)C)cc1	4.2	94.0*	-7.3	i	-0.367
CCN1CCN(CCOc2ccccc2OCc2ccccc2)CC1	2.4	8.6	-1.0	i	0.495
O=C(C1CCN(c2nnc(N3CCCC3=O)s2)CC1)N1CCN(Cc2ccc3c(c2)OCO3)CC1	4.7	-11.8	-0.4	i	-1.14
SMILES	MT stabilize HCS	Lmaj promast	bCat nuc transl	HSV augment	Dynein cargo inh
CCOc1ccc2nc(SCC(=O)c3cccs3)sc2c1	3.3	-9.9	0.8	i	0.213
COc1ccc(-c2cc(C(=O)N/N=C/c3sccc3C)c3ccccc3n2)c(OC)c1	2.3	78.6*	·	i	0.992
CN1CCN(CCC(=O)N/N=C/c2cc([N+](=O)[O-])ccc2O)CC1	5.0	99.9*	-4.0	i	0.832
Clc1cccc(CN2CCN(Cc3nc(CCc4ccccc4)no3)CC2)c1	5.2	63.9*	-1.5	i	-0.195
CCOC(=O)c1ccc(NC(=O)COc2ccccc2OC)cc1	5.3	3.2	·	i	-0.582
C=CCNC(=S)NCc1ccccc1OC	1.9	-0.1	-6.2	i	-1.02
Cc1ccc(S(=O)(=O)Nc2cccc3c2CCCC3)cc1	1.5	53.6*	-2.4	i	-0.724
COc1ccc(C(=O)NC(=S)Nc2nc(C)cc(C)n2)cc1Br	·	·	-0.2	i	-1.15
FC(F)(F)c1ccc(N2CCOCC2)c(NC2=NCCCCC2)c1	1.4	-5.2	-2.0	i	1.22
Nc1nc(N)nc(-c2ccc(Cl)cc2)n1	1.9	1.1	·	i	-0.332
CCOC(=O)c1ccccc1NS(=O)(=O)c1ccc(C)cc1	26.2*	9.5	·	i	-0.427
Cc1cc(CNCc2cn(C)nc2-c2ccc(Oc3ccccc3)cc2)on1	3.5	59.6*	0.2	i	-0.862
CCOC(=O)N1CCC(NC(=O)C2CCCN(S(=O)(=O)c3cccc4nsnc34)C2)CC1 (centres undefined)	5.2	-6.8	-1.8	i	-0.368
CC1CC(C)(C)NC(=S)N1CC(=O)NCc1ccccc1Cl (centres undefined)	2.3	76.9*	-0.9	i	1.45
COc1cc(/C=C/C(=O)Nc2cc(S(=O)(=O)N3CCOCC3)ccc2N2CCCC2)cc(OC)c1OC	7.0	8.0	-2.1	i	-0.0857
C=CCc1ccc(OCCCOc2ccc(C(=O)O)cc2)c(OC)c1	3.0	4.7	-0.9	i	-0.416
CC1CCN(CC(O)COC2CCC(C(C)(C)C)CC2)CC1 (centres undefined)	1.8	92.3*	-2.0	i	0.185
Cc1cccc(N2CCN(C(=O)Cn3ccc4ccccc4c3=O)CC2)c1C	2.3	91.2*	-1.1	i	0.194
COC(=O)c1ccc(-n2c(C)cc(C(=O)COC(=O)CNS(=O)(=O)c3ccc(C)cc3)c2C)cc1	3.0	-7.8	0.8	i	-0.154
COc1ccc(/C=C/C(=O)c2ccc(NC3=NCCCS3)cc2)cc1OC	17.8	100.3*	0.3	i	-2.62
COc1ccc(S(=O)(=O)NC(CC(=O)N2CCc3ccccc32)c2ccco2)cc1 (centres undefined)	1.5	75.6*	·	i	-0.101
CCOC(=O)C1=C(N)n2c(s/c(=C\c3cccs3)c2=O)=C(C(=O)OCC)C1c1cccs1 (centres undefined)	45.2*	-4.0	99.2*	i	0.405
CCOc1ccc(NC(=O)CN(c2ccc([N+](=O)[O-])cc2)S(=O)(=O)c2ccccc2)cc1	14.1*	31.2	-0.3	i	-0.688
c1cc2c3c(cccc3c1)C(N1CCCCCC1)=N2	2.6	32.4	0.8	·	0.235
CSc1ccc(-c2nc(CN3CCCCC3c3cccnc3)c(C)o2)cc1 (centres undefined)	4.0	50.8*	4.3	i	-0.853
CCOc1cc(CNC(CC)CO)ccc1OCC(=O)Nc1cccc(C(F)(F)F)c1 (centres undefined)	5.4	82.0*	-5.3	i	-0.492

Screens as filed in PubChem BioAssay.
